Assay results taken from ChEMBL document CHEMBL4425103, “Diving into the Water: Inducible Binding Conformations for BRD4, TAF1(2), BRD9, and CECR2 Bromodomains” (J Med Chem, 2016).

Key:
[1] = target: Chromatin remodeling regulator CECR2 (Homo sapiens, UniProt Q9BXF3); test: Inhibition of recombinant His-tagged CECR2 (unknown origin) using biotinylated ligand incubated for 10 mins by TR-FRET assay
[2] = tested on: T1, Chromatin remodeling regulator CECR2 (Homo sapiens), Q9BXF3 [Y520I]; test: Binding affinity to CECR2 Y520I mutant (unknown origin) assessed as change in melting temperature at 10 uM by SYPRO red dye based differential scanning fluorimetry
T1 sequence (whole entry): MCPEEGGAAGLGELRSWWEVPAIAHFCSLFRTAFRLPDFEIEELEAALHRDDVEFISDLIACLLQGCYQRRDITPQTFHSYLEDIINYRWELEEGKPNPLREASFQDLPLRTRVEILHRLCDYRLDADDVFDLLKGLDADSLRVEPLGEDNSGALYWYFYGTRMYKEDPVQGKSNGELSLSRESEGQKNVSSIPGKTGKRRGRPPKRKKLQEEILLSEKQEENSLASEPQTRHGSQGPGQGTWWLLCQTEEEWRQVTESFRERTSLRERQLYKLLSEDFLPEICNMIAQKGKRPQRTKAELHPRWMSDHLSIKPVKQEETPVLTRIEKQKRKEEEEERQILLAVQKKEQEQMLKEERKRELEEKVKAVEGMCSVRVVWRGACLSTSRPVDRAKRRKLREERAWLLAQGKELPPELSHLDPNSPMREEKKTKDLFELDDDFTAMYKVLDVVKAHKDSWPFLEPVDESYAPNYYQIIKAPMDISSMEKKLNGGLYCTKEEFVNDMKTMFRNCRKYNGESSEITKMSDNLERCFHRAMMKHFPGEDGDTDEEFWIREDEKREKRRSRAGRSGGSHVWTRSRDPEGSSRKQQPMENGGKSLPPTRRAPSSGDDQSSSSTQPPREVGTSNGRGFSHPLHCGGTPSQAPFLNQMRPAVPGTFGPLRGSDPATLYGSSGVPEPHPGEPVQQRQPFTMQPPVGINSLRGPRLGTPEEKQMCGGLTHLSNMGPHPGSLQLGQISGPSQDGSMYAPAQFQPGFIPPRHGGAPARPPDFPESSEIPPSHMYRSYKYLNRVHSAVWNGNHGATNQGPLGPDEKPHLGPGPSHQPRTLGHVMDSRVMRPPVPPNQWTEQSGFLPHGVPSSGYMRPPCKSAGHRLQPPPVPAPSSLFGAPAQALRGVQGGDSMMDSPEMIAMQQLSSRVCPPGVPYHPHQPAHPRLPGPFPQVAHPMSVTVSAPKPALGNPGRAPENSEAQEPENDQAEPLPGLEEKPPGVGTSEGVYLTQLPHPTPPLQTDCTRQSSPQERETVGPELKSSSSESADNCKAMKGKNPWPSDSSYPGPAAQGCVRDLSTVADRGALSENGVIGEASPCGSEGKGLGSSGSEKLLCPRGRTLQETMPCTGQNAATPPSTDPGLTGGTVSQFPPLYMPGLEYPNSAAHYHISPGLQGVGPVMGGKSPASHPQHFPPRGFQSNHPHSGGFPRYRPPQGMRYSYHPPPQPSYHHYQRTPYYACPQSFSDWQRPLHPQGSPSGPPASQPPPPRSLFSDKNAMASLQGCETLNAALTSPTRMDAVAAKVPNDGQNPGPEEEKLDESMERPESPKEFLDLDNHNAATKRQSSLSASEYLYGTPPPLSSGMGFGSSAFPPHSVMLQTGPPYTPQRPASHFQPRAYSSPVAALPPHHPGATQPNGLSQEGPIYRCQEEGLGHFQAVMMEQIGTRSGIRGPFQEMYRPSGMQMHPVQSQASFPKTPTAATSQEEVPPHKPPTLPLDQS
Outline: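 Differential scanning fluorimetry: aggregate removed by centrifugation, then bromodomain at 4 µM final with 10X SYPRO Red, 10 µM compound and 0.2% DMSO in 20 mM HEPES pH 7.7, 100 mM NaCl. Heated 25 to 95 °C, fluorescence read at 1 °C steps. Apparent Tm taken from melt curves; mean of at least five wells for CECR2.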

[3] = target: Bromodomain adjacent to zinc finger domain protein 2A (Homo sapiens, UniProt Q9UIF9); test: Binding affinity to human partial length BAZ2A expressed in bacterial expression system by BROMOscan assay
Protein polybromo-1 = Protein polybromo-1 (Homo sapiens, UniProt Q86U86); test: Binding affinity to human partial length PBRM1(2) expressed in bacterial expression system by BROMOscan assay
[4] = target: T2, Transcription intermediary factor 1-alpha (Homo sapiens, UniProt O15164); test: Binding affinity to human partial length TRIM24 expressed in bacterial expression system by BROMOscan assay
T2 sequence (O15164 whole entry): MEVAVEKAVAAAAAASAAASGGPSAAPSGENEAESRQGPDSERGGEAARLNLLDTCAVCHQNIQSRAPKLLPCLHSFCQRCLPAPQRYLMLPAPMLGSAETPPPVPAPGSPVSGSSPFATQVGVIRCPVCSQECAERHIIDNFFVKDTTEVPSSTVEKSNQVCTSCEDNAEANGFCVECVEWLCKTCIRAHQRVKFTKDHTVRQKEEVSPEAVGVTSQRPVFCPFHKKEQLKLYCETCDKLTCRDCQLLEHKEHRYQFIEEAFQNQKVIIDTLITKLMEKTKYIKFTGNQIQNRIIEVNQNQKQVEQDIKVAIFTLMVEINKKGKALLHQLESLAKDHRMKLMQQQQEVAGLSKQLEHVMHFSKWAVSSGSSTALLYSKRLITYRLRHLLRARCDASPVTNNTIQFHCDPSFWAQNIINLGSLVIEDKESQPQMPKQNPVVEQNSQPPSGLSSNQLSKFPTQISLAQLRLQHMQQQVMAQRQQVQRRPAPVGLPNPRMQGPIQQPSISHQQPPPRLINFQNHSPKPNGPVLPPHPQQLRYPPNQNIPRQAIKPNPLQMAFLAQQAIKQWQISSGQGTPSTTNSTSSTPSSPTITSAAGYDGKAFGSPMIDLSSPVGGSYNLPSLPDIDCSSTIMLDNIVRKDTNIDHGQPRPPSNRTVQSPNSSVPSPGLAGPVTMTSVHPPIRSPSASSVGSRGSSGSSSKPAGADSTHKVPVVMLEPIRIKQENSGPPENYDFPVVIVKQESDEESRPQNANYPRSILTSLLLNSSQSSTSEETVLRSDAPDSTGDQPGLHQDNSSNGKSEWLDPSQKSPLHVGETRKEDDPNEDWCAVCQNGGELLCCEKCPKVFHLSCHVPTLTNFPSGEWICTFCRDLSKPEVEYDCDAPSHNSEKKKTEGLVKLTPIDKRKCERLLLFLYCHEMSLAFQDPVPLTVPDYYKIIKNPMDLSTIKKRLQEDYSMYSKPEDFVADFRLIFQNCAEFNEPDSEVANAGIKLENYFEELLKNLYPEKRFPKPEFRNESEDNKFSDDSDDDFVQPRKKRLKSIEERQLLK

Bromodomain adjacent to zinc finger domain protein 2A, sequence (Q9UIF9 whole entry, the tested form may be a part): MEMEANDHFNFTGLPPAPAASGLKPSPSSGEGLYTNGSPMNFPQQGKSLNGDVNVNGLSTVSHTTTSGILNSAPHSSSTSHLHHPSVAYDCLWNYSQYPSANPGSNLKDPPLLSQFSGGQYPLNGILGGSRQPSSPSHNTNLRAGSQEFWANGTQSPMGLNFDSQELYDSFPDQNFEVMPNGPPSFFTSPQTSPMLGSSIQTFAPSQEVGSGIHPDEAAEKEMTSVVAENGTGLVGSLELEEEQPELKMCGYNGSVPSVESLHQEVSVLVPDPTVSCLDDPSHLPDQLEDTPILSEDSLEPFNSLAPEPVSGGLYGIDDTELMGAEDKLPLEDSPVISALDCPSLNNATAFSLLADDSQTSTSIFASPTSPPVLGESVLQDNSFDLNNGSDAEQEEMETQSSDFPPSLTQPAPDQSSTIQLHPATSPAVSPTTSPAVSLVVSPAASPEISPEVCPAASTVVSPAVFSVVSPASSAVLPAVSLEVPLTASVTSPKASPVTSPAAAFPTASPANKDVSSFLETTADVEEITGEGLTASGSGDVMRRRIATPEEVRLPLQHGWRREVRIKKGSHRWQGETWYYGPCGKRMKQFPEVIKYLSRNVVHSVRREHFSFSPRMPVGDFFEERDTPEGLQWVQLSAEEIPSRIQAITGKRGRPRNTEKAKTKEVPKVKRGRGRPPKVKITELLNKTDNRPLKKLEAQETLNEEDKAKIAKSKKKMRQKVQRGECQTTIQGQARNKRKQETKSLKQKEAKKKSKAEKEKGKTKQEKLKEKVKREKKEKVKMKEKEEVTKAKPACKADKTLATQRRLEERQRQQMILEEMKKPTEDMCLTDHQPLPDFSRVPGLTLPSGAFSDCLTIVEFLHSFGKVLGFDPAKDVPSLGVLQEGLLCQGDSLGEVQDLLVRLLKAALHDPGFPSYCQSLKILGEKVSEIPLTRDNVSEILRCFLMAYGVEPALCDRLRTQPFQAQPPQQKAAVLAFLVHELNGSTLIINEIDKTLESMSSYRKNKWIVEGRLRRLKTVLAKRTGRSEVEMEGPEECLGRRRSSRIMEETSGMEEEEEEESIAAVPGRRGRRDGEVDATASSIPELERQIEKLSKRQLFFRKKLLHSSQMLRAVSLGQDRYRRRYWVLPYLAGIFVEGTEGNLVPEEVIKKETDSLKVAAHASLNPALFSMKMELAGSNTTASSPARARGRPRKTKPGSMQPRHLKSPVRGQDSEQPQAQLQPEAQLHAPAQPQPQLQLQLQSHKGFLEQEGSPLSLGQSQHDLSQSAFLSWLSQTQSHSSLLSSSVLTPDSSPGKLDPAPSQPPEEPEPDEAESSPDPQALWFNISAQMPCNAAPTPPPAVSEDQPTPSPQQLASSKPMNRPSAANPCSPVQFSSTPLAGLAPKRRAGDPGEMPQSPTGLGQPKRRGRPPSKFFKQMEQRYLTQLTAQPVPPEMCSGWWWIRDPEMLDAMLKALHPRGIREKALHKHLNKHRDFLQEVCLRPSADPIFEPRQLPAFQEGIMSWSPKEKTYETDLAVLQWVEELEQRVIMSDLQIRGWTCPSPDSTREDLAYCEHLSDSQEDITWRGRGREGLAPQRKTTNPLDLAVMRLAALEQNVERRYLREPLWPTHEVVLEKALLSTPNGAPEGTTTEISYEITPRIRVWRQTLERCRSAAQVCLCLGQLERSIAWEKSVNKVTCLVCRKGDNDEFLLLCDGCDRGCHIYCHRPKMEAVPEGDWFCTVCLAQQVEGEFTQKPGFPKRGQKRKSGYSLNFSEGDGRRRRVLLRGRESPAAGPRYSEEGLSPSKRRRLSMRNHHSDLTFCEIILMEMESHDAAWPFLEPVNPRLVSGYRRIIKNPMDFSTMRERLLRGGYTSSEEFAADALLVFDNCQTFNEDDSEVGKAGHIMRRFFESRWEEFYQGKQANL
Protein polybromo-1, sequence (Q86U86 whole entry): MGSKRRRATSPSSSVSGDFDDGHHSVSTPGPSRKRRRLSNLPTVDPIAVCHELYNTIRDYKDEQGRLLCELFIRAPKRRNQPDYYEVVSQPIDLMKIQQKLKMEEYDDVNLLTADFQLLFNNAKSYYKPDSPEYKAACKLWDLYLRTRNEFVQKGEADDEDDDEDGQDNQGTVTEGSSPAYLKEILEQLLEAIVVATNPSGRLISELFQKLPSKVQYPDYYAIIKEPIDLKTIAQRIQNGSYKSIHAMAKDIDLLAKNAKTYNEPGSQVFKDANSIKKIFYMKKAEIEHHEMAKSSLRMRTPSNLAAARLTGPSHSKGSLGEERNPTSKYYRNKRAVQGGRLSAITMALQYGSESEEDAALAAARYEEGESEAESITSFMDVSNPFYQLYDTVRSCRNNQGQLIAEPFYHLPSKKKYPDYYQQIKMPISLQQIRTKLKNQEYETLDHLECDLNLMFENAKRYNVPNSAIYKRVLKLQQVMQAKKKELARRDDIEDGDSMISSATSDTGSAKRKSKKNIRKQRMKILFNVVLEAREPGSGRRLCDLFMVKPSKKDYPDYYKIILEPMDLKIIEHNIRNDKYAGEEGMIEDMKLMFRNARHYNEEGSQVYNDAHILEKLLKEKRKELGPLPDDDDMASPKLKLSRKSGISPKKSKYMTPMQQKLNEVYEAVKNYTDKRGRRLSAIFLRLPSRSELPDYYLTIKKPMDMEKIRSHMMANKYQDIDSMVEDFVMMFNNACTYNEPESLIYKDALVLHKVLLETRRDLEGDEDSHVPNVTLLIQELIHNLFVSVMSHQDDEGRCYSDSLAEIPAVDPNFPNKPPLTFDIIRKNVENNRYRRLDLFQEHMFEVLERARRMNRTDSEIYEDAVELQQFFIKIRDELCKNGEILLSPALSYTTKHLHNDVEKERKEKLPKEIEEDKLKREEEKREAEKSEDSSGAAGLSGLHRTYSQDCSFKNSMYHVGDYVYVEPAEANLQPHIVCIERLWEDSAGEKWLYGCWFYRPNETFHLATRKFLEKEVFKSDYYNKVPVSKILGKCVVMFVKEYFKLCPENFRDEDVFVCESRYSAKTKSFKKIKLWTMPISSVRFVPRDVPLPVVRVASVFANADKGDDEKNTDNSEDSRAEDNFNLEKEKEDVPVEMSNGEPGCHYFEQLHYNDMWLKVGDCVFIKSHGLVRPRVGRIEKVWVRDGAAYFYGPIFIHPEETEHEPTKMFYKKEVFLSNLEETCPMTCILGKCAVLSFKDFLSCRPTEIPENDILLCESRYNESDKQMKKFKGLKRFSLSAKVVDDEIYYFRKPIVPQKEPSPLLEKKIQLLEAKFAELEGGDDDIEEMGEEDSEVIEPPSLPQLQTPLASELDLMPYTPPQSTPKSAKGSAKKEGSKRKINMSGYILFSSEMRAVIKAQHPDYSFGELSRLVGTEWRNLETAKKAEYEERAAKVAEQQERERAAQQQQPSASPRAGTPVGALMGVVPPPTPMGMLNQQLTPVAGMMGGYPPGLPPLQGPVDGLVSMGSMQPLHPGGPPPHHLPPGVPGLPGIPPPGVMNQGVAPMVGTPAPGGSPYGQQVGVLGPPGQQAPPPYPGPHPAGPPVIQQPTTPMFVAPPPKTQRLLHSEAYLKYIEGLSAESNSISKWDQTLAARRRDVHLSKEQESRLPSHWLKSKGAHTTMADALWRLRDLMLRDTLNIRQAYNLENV
Chromatin remodeling regulator CECR2, sequence (Q9BXF3 whole entry): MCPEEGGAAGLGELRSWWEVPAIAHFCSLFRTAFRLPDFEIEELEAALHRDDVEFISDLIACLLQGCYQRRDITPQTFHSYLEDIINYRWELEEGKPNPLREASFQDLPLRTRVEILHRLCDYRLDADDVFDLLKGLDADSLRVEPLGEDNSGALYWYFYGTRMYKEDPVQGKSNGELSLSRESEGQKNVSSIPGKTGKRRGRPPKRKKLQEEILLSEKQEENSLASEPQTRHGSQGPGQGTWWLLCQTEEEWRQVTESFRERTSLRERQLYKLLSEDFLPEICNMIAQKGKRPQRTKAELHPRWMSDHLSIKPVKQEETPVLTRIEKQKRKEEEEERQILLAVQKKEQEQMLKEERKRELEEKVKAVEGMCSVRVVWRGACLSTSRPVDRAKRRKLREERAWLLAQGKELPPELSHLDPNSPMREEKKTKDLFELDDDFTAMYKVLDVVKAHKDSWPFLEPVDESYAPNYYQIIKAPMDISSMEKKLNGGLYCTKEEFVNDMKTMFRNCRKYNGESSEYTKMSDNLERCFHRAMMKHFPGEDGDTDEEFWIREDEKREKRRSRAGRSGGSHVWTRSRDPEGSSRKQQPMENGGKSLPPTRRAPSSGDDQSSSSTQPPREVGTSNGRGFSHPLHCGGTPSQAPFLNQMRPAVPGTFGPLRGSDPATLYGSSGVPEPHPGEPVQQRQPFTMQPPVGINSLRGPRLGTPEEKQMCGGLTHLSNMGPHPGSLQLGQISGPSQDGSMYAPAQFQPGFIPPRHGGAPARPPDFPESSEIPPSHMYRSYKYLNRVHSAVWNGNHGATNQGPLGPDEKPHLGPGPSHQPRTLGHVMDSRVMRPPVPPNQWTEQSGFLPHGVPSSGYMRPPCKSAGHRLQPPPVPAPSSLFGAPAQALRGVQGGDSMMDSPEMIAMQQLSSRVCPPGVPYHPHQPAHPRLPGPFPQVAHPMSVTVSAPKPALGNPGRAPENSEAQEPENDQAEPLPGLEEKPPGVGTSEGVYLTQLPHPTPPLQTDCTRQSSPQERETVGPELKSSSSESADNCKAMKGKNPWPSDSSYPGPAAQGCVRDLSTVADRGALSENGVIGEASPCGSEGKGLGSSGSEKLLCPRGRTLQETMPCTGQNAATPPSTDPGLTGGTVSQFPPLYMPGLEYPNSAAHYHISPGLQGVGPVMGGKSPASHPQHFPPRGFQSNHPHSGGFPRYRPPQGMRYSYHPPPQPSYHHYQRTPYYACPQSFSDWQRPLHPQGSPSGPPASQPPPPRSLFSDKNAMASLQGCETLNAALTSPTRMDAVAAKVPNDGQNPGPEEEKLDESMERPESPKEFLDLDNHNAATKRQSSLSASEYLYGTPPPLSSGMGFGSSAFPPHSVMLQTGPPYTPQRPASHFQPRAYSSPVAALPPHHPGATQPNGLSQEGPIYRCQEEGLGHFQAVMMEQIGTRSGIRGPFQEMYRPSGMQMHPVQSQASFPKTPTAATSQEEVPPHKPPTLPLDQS

| IC50 [1] [nM] | ΔTm [2] [°C] | Kd [3] [nM] | Kd (Protein polybromo-1) [nM] | Kd [4] [nM] | SMILES |
| --- | --- | --- | --- | --- | --- |
| 170 | -1 | – | – | – | C=CCn1cc(-c2cccc(C(=O)N(C)C)c2)c2cc[nH]c2c1=O |
| – | 3 | 880 | 7600 | 910 | CN(C)C(=O)c1cccc(-c2cn(C)c(=O)c3[nH]ccc23)c1 |
